Bioassay records as filed in PubChem BioAssay.
STAT3 act = activators of IL-6 induced STAT3 signaling | U3A cells, IL-6 STAT3-luciferase reporter, luminescence; 100% = signal with IL-6 EC80 alone | activation (% of control), % at 5.6 µM | actives 0.91% (n = 190,000);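 active means activation above the screen-wide mean of compound activation plus 3 SD, cut at about 130% in these data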;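 further: 0% = background luminescence of wells with medium and substrate only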
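Material: STAT3-luciferase reporter U3A cells; Probe or stimulus: IL-6 (33 ng/mL); Incubation: compound pre-incubation 1 h before IL-6, then 6 h stimulation at 37 °C; Technique: luminescence from STAT3-driven luciferase reporter; Evaluation: % activation versus median of IL-6-stimulated wells; Controls: IL-6-only high control.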
AHR act = human AHR activation; actives 2.5% (n = 320,000); AHR-responsive luciferase reporter cells, luminescence; activation, % at 5 µM; P35869; AID 2796; in the data active means activation above about 47%;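 further: 0% = vehicle wells and 100% = reference agonist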
Target sequence (P35869 whole entry, looked up): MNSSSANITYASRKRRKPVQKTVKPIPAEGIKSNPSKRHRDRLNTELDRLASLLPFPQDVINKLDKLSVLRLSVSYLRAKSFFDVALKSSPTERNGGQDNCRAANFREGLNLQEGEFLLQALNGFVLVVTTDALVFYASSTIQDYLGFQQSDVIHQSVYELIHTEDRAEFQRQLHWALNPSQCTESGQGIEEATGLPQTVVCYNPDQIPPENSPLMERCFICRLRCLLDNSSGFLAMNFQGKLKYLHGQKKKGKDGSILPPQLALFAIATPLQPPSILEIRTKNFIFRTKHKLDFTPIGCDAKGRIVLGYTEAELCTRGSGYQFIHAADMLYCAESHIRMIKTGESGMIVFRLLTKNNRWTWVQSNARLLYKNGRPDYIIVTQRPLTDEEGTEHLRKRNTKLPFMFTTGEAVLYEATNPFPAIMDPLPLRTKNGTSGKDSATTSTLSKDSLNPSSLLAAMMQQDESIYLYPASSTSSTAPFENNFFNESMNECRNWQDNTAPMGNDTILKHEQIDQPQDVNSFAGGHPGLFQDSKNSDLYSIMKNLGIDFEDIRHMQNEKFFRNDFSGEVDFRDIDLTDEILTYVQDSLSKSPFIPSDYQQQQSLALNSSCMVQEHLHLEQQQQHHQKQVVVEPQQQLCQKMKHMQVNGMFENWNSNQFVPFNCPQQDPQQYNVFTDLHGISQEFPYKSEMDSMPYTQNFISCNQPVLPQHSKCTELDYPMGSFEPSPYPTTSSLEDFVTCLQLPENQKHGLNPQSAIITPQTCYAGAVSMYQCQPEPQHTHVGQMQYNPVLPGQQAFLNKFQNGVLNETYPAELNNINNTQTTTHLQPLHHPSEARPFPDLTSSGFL
Hsp70 act = transcriptional activators of Hsp70 | HeLa Hsp70 promoter luciferase reporter, luminescence; scaled: vehicle 0, proteasome-inhibitor control 100% | activation, % at 10 µM | actives 0.04% (n = 200,000);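 active means activation above the mean across all tested compounds plus 3 SD, cutoff set per campaign, cut at about 5.5% in these data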;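 further: 100% = MG132 at 30 µM as the positive control and 0% = DMSO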
PolyA inh = blocks polyadenylation in yeast reporter cells | AID 1875 | actives 0.02% (n = 300,000) | S. cerevisiae SKY197-pL101 polyadenylation reporter, beta-gal luminescence; efflux-impaired pdr1/pdr3 knockout yeast; score 100 = 6 SD above DMSO | activity score, % at 12 µM;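 active means lowest replicate activity score at least 50, where 100 means six control SD above control mean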;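 further: yeast exposed to compound for 9 h at 30 °C; higher score means more reporter readthrough which indicates perturbed polyadenylation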
HSF1 inh = HSF1 inhibition | NIH3T3-HGL HSE-luciferase, MG132-induced, luminescence 8 h; hits give low values | AID 2098 | activity change, negative = inhibition, % at 7.5 µM (by protocol) | actives 0.77% (n = 300,000);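 active means more than half of replicate wells show activity change below -50%, luminescence cut by over half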;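 further: luciferase reports HSF-1 transcriptional activity via heat shock element; 0% = median of DMSO wells and -100% = zero luminescence signal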
PERK inh = inhibitors of human PERK kinase; Q9NZJ5; CHO PERK-DD fusion, SEAP luminescence translation reporter; AID 1416; inhibition, % at 5.6 µM; actives 0.17% (n = 220,000);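 active means inhibition above the mean inhibition of all tested compounds plus 3 SD, set separately per screening campaign, cut at about 2.9% in these data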;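 further: PERK kinase domain activated by AP20187 dimerizer at 100 nM; 0% = DMSO with dimerizer and 100% = rapamycin at 8.4 µM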
* = called active by the depositor. An excerpt weighted towards active compounds, which were near 3.6% of everything screened.

CN(NC1OC(=O)c2ccccc21)c1ccc(Cl)cc1[N+](=O)[O-] (configuration not stated) was read as AHR act -0.1, PolyA inh -5.7, HSF1 inh 0.1 and PERK inh 1.8.
Screening O=C1c2ccccc2C(=O)N1CCCOc1ccccc1 returned STAT3 act 98.1, AHR act 66.2*, Hsp70 act -0.1, PolyA inh -17.6, HSF1 inh 13.5 and PERK inh 0.3.
For COc1ccccc1N1CCN(S(=O)(=O)CCNC(=O)c2ccc(Br)o2)CC1 the results were AHR act 1.3, PolyA inh -0.6 and HSF1 inh -11.6.
`O=C(Nn1c(-c2ccccc2)nc2ccccc2c1=O)c1cccs1` gave STAT3 act 99.0, AHR act 51.0*, Hsp70 act 0.0, PolyA inh 5.6, HSF1 inh 1.8 and PERK inh 1.0.
Screening O=C(c1ccccc1)c1nn(-c2ccc(Cl)cc2)c(=O)cc1C(F)(F)F returned STAT3 act 134.4*, AHR act 17.1, Hsp70 act 0.1, PolyA inh 21.4, HSF1 inh 30.8 and PERK inh -0.1.
O=C(c1cnn2c(C(F)F)cc(C3CC3)nc12)N1CCc2ccccc2C1 was read as STAT3 act 88.9, AHR act 49.2*, Hsp70 act -0.1, PolyA inh -11.5, HSF1 inh 5.8 and PERK inh -0.3.
`CN=c1sc(C(=O)Nc2ccccc2)c(C)n1C` gave STAT3 act 90.7, AHR act 71.5*, Hsp70 act -0.3, PolyA inh 2.9, HSF1 inh -2.6 and PERK inh 1.5.
For COC(=O)c1ccc(C(=O)OC)c(NC(=O)CSCC(=O)O)c1 the results were AHR act 8.2, PolyA inh -6.8, HSF1 inh 13.9 and PERK inh 3.1*.
For C/[N+]([O-])=C\C1C(=O)CC(C)(C)CC1=O the results were STAT3 act 110.4, AHR act -1.7, Hsp70 act -0.2, PolyA inh -7.1, HSF1 inh -54.5* and PERK inh -0.3.
For NNC(=O)c1cccc(COc2cccc(Br)c2)c1 the results were STAT3 act 97.0, AHR act 51.5*, Hsp70 act -0.2, PolyA inh -1.1, HSF1 inh 10.0 and PERK inh 0.8.
For O=C(CSc1nc2ccccc2[nH]1)c1ccc(Cl)s1 the results were STAT3 act 93.6, AHR act -3.0, Hsp70 act 0.5, PolyA inh -10.3, HSF1 inh 20.9 and PERK inh -0.2.
`COCCNC(=S)N/N=C(\C)c1ccc2cc(OC)ccc2c1` gave STAT3 act 91.9, AHR act 27.3, Hsp70 act -0.1, PolyA inh -11.6, HSF1 inh -3.2 and PERK inh -0.4.
`CS(=O)(=O)NCCCCCCNS(C)(=O)=O` gave STAT3 act 102.2, AHR act 0.7, Hsp70 act 0.0, PolyA inh -2.3, HSF1 inh 0.0 and PERK inh 0.6.
`O=C(c1ccco1)N1CCN(c2ncnc3c(-c4ccc(Cl)cc4)nsc23)CC1` gave AHR act 57.7*, PolyA inh 0.2 and HSF1 inh -44.4.
For CC1Nc2ncnc(N3CCN(c4ccccn4)CC3)c2N(Cc2ccccc2)C1=O (configuration not stated) the results were AHR act 12.2, PolyA inh -5.8 and HSF1 inh 7.3.
`O=C(NCCO)c1c(O)c2cccc3c2n(c1=O)CC3` gave STAT3 act 84.6, AHR act 6.5, Hsp70 act -0.3, PolyA inh -2.5, HSF1 inh -8.8 and PERK inh -1.0.
`C[C@H](CO)N1C[C@H](C)[C@@H](CN(C)S(=O)(=O)c2ccccc2)Oc2ccc(NC(=O)CCC(F)(F)F)cc2C1=O` gave AHR act -0.9.
Screening O=C(N/N=C/c1cccnc1)c1ccccc1 returned AHR act 7.5, PolyA inh 37.3 and HSF1 inh 3.4.
Cc1cc(C)c2c(N)c(C(=O)c3ccc(Cl)cc3Cl)sc2n1 was read as STAT3 act 101.4, AHR act 34.1, Hsp70 act -0.5, PolyA inh 0.9, HSF1 inh -26.9 and PERK inh 0.5.
For O=C(c1ccco1)N1CCN(CC(O)COc2ccc(Br)cc2)CC1 (configuration not stated) the results were AHR act 1.1, PolyA inh 20.8 and HSF1 inh -6.2.
`COc1ccccc1NC(=O)c1cc(-c2ccc(C)o2)nc2ccccc12` gave AHR act 71.8*, PolyA inh -3.5 and HSF1 inh -2.2.
For Cn1ncc([N+](=O)[O-])c1C(=O)Nc1ccccc1Cl the results were AHR act 4.8, PolyA inh 18.2 and HSF1 inh -72.9*.
Screening CCc1ccc(NC(=O)CCn2c(=O)c3cccn3c3ccccc32)cc1 returned AHR act 49.6*, PolyA inh 24.4 and HSF1 inh 5.5.
For CC(NC(=O)CCCCCN1C(=O)c2ccccc2C1=O)c1ccc2c(c1)CCCC2 (configuration not stated) the results were STAT3 act 113.3, AHR act -2.5, Hsp70 act -0.3, PolyA inh -10.3, HSF1 inh 15.3 and PERK inh 0.9.
N=c1n(CC(=O)c2ccc(Br)s2)c2ccccc2n1Cc1ccccc1 was read as AHR act 71.3*, PolyA inh 0.1, HSF1 inh 15.9 and PERK inh -1.4.
For O=S(=O)(NCC(c1ccc2c(c1)OCO2)N1CCN(c2ccccc2)CC1)c1ccccc1 (configuration not stated) the results were AHR act -0.8, PolyA inh 11.1 and HSF1 inh -2.8.
Screening Nc1c(C(=O)N2CCOCC2)sc2nc3c(cc12)CCCC3 returned AHR act 48.6*, PolyA inh -0.6 and HSF1 inh -9.6.
`COc1ccc(CN2CCC(C(=O)Nc3ccc(Oc4cccnc4)cc3)CC2)c(C)c1C` gave AHR act 0.4, PolyA inh -18.9 and HSF1 inh -82.8*.
For CCOC(=O)c1cnc2c(cnn2C)c1NCCCN(C)C the results were STAT3 act 88.4, AHR act -0.6, Hsp70 act -0.3, PolyA inh -3.2, HSF1 inh -8.2 and PERK inh -1.9.
Screening O=c1c(Cl)c(Cl)cnn1-c1ccccc1 returned STAT3 act 89.5, Hsp70 act 1.9, PolyA inh 5.1, HSF1 inh -96.3* and PERK inh -0.4.
Screening Cc1ccc(NC(=S)Nc2ccccn2)c(C)c1 returned AHR act 0.0, PolyA inh -19.1, HSF1 inh 22.2 and PERK inh -0.8.
CN(CC(=O)NCc1ccco1)S(=O)(=O)c1ccc2c(c1)c(=O)n(C)c(=O)n2C was read as AHR act 1.8, PolyA inh 1.3, HSF1 inh -1.2 and PERK inh -0.3.
